CHOP inh = inhibitors of CHOP promoter induction, primary screen, cell-based, unfolded protein response, luciferase reporter | CHO-K1 CHOP-promoter luciferase, tunicamycin-induced, 15-18 h | inhibition, % at 10 µM | 220,000 compounds, 3.8% hits | AID 2732, 2010;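 active means compounds that reduced the stress-induced luciferase reporter signal by more than about 70% of percent inhibition, limit read from the data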;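 further: 0% = tunicamycin plus vehicle and 100% = wells without tunicamycin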
hiPSC survival = enhancers of single-cell hiPSC survival, primary screen, ATPlite luminescence; AID 602274, 2012; 100% = ROCK inhibitor wells, 0% = DMSO; survival enhancement, % at 20 µM; 360,000 compounds, 0.044% hits; in the data active means survival enhancement above about 18%;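 further: cells exposed to compounds for 16 hours before the ATP read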
XBP1 UPR activ = activators of adaptive XBP1 UPR arm, primary screen, cell-based, CHO-XBP1 luciferase reporter, luminescence, uHTS; IRE1-XBP1 UPR activation; percent of tunicamycin response, DMSO as zero; activation, % at 20 µM; 330,000 compounds, 0.33% hits; AID 463104, 2010;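 active means versus positive control, 20 µM dose yields 30% or more activation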;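 further: 100% = tunicamycin at 10 µg/mL and 0% = DMSO only wells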
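Material: CHO cell line with stable XBP1 luciferase reporter; buffer or medium: F12 medium containing 10% fetal bovine serum; compound: single point, 20 µM final compound, 1% DMSO; incubation: 6 h treatment, 37 °C; measured by: glow luminescence from Steady-Glo reagent; evaluation: activation, % of tunicamycin; control set: tunicamycin high, DMSO low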
Cardio protect = cardioprotection against H2O2-induced cell death, primary screen, uHTS, H9c2 cells, ATPLite luminescence | H9c2 cardiomyocytes, H2O2 injury protection, 2 h | protection from H2O2 cell death, % at 20 µM | 360,000 compounds, 0.63% hits;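 active means compounds giving at least 50% protection of heart cells from peroxide-induced death in the single-dose screen, raw or plate-pattern-corrected value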;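 further: 0% = DMSO wells with peroxide and 100% = DMSO wells without peroxide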
UPR CHOP act = activators of apoptotic CHOP UPR arm, primary screen, cell-based, CHO-CHOP luciferase reporter, luminescence, uHTS; 330,000 compounds, 0.34% hits; activation, % at 10 µM; UPR activation; percent of tunicamycin response over DMSO baseline;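 active means at 10 µM dose, activation of 40% or more, normalized to positive control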;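 further: 100% = tunicamycin at 10 µg/mL and 0% = DMSO alone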
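measured by = luciferase luminescence | assay system = CHO-CHOP cells, stable luciferase reporter of PERK-eIF2a-CHOP signalling | amount = 500 reporter cells seeded per well | timing = 6 h compound exposure at 37 °C after overnight seeding | controls = positive tunicamycin 10 µg/mL, negative DMSO alone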
CHOP inh conf = retest of CHOP induction inhibitors, confirmation, cell-based | CHO-CHOP promoter luciferase reporter, tunicamycin-induced, luminescence | AID 504437, 2011 | inhibition, % at 10 µM | shares compounds with CHOP inh | 2,100 compounds, 45% hits;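 active means mean of three repeat readings of reporter signal inhibition above a set limit, cut at about 70% in these data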;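 further: 0% = tunicamycin plus vehicle and 100% = wells lacking tunicamycin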
Numbers without * were called inactive; . = no result shown. Many of the other results were omitted from the sample, so hits are more common in it than they were.

SMILES	CHOP inh	hiPSC survival	XBP1 UPR activ	Cardio protect	UPR CHOP act	CHOP inh conf
COc1ccc(-c2ccc(N3C(c4cc(OC)cc(OC)c4)=Cc4ccc(OC)cc4C3CC(C)=O)cc2)cc1 (stereo not given)	.	-1.1	.	.	.	.
Clc1cccc(-c2nc(-c3ccccn3)no2)c1	59.8	-4.4	-6.2	-21.4	-7.5	.
CCc1ccc(C(=O)/C=C/Nc2ccc(S(=O)(=O)Nc3cnc4ccccc4n3)cc2)cc1	101.4*	3.7	3.6	-3.9	3.9	9.4
Cc1ccc(-c2nc3cc(N)ccc3o2)c(C)c1	53.5	-6.3	-5.3	-30.2	-0.9	.
CC(C)CC(=O)/C=C/n1c(=S)oc2ccccc21	108.0*	11.9	.	-14.8	.	42.4
CCCOc1ccc(CSCCNC(=S)Nc2ccccc2)cc1	66.9	-2.6	-0.6	-17.9	1.2	.
NS(=O)(=O)c1ccc(N2N=C(c3ccccc3)CC2c2ccc(F)cc2)cc1 (stereo not given)	104.7*	-2.0	-0.4	-17.4	-2.4	-25.6
CCNC(=S)N/N=C/c1ccc(OCC(=O)Nc2ccc(OC)cc2)c(OC)c1	-8.7	2.0	0.5	38.6	-0.7	.
Cc1cccc(C(=O)OCC(=O)NCc2ccc(Cl)cc2)c1	.	0.0	.	5.0	.	.
CC(C)COC(=O)/C(C#N)=C/c1c[nH]c2ccccc12	100.7*	1.0	6.0	-8.8	3.7	-21.7
O=C(COc1cc(F)ccc1[N+](=O)[O-])NCC1CCCO1 (stereo not given)	.	-2.2	-0.3	-5.7	0.2	.
CC(C)Oc1cc(O)c2c(=O)c(-c3ccc(O)cc3)coc2c1	.	-0.3	6.2	-9.7	7.7	19.8
CCC(NC(=O)Nc1nnc(C(F)(F)F)s1)(C(F)(F)F)C(F)(F)F	103.1*	-2.4	-1.2	-30.9	8.6	115.2*
Cc1csc(NC(=O)CSc2nnc(NC(=O)COc3ccccc3)s2)n1	100.9*	-1.6	-1.0	0.6	1.4	1.0
CC1CCCN(Cc2c(O)ccc3c(=O)c(-c4nc5ccccc5s4)c(N)oc23)C1 (stereo not given)	10.2	-1.5	0.3	13.5	3.4	.
CCc1nc2c(OCC3CCCCC3)cccn2c1N(C)C(=O)c1ccccc1F	.	0.9	.	-3.9	.	.
N#Cc1c(Cl)c(Cl)c2nnc(-c3ccc(Br)cc3)n2c1Cl	103.6*	.	0.1	.	1.0	-7.0
NC(=S)N=Nc1c(O)[nH]c2ccccc12	3.9	0.4	-1.7	2.7	2.9	.
Cc1nn(-c2ccccc2)c(OC(=O)c2cccs2)c1S(=O)(=O)c1ccccc1	105.8*	-0.6	-5.3	4.5	0.6	14.9
Cc1cc(C)c2c(c1)/C(=N/NS(=O)(=O)c1ccc(Br)cc1)CCC2	105.8*	0.2	0.0	-13.5	0.7	82.0*
CCOc1cccc(CNc2ccc(O)cc2)c1OCc1ccc(Cl)cc1Cl	100.5*	-1.1	-1.2	-16.2	0.0	112.2*
CC1CCC(n2c(=S)[nH]c3ccccc3c2=O)CC1 (stereo not given)	103.1*	0.5	3.6	2.7	2.7	104.2*
Cc1cc(N)n2nc(C)c(-c3ccc(Cl)cc3)c2n1	46.0	-1.1	5.3	-10.4	0.8	.
CCCCc1c(C)nn(-c2nnc3c4ccccc4n(CC)c3n2)c1C	104.5*	10.5	28.8	4.2	3.3	99.2*
Cn1c(=S)oc2ccccc21	6.7	-0.2	-1.1	3.6	1.5	.
SMILES	CHOP inh	hiPSC survival	XBP1 UPR activ	Cardio protect	UPR CHOP act	CHOP inh conf
O=C(Nc1cccc(C(F)(F)F)c1)NC1CCN(S(=O)(=O)c2ccc(F)cc2)CC1	99.8*	-0.5	-4.4	-18.7	-1.7	94.3*
CCc1ccc2[nH]c3nc(SCCN4CCOCC4)nnc3c2c1	.	0.2	-3.2	-2.3	-2.2	.
CC1(C)CC(NC(=O)c2ccc(-c3ccc([N+](=O)[O-])cc3)o2)CC(C)(C)N1	.	0.0	1.7	12.8	-0.8	.
CC(C)Cc1ccc(C(C)CC2=CCC(CN(C)C)C2=O)cc1 (stereo not given)	.	-3.5	.	-18.9	.	.
CCC(C)C(CO)NCCCn1cnc2c(OC)ncnc21 (stereo not given)	.	-1.8	.	14.5	.	.
CCc1ccc2c(COC(=O)c3n[nH]c4ccccc34)cc(=O)oc2c1	100.5*	-0.2	1.2	-1.6	1.1	17.9
Cc1nc(-c2ccccc2)sc1C(=O)NS(=O)(=O)c1ccc(CN2CCN(c3ccccc3)CC2)cc1	.	-1.2	.	.	.	.

Compound activity: PubChem, several laboratories
